HSF1 inhib: HSF1 inhibitors in luciferase reporter cells, primary screen, cell-based, NIH3T3, luminescence | NIH3T3-HGL HSE-luciferase, MG132-induced, luminescence 8 h; hits give low values | activity change, negative = inhibition, % at 7.5 µM (by protocol) | hit rate 0.77% among 300,000;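 active means more than half of replicate wells show activity change below -50%, luminescence cut by over half; inconclusive means some wells, but at most half, below -50%; inactive means no replicate well below -50%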;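 further: luciferase reports HSF-1 transcriptional activity via heat shock element; 0% = median of DMSO wells and -100% = zero luminescence signal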
HSF1 activator: HSF-1 activators, primary screen, NIH3T3-HGL cells, MG132 stress, luminescence, single point | AID 504408, 2011 | activation, % at 9 µM | NIH3T3-HGL HSF-1 luciferase reporter, 8 h; 100% = twice DMSO control signal | hit rate 1.7% among 300,000;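 active means mean replicate activation of at least 50% with a set share of replicates each reaching 50%; inconclusive means only one of those two conditions met; inactive means mean below 50% and too few replicates reaching it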;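 further: 0% = median of the neutral control wells and 100% = twice that signal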
Calb FLC: C. albicans growth inhibition with fluconazole, primary screen, CaCi-2 strain, Alamar Blue fluorescence; C. albicans CaCi-2 + fluconazole, 48 h; growth inhibition, % (test concentration not listed); hit rate 0.57% among 300,000; AID 1979, 2009;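 active means growth inhibition above about 58% in most replicates, limit read from the data, passing the limit was not always enough; inconclusive means exactly half the replicates above a set limit; inactive means most replicates below a set limit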;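 further: all wells also contain fluconazole at 8 µg/ml as a sub-toxic cotreatment; 0% = median of DMSO wells and 100% = median of geldanamycin control wells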
T cruzi inh: inhibitors of intracellular T. cruzi growth, primary screen, luminescence, NIH3T3 host cells. inhibition, % (concentration not given with the values). T. cruzi beta-gal in NIH3T3, 90 h. hit rate 1.4% among 300,000. AID 1885, 2009;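 active means mean inhibition across valid replicates above about 55%, limit read from the data; inconclusive means mean below that limit but half or more replicates reach it; inactive means mean below it, under half of replicates reach it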;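 further: signal also drops with host cell toxicity which is not excluded here; 0% = plate median of DMSO wells and 100% = zero luminescence signal; higher percent means less beta-gal luminescence so fewer parasites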
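Material: NIH/3T3 host cells with β-galactosidase reporter T. cruzi; Input: 5,000 host fibroblasts per well; Medium: DMEM, 2% fetal bovine serum; Compound: 50 nL DMSO compound solution per well; Schedule: 3 h host attachment, then at least 90 h co-culture; Detection: luminescent β-galactosidase signal after 60 min lysis.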
HIF act: HIF pathway transcriptional activators, primary screen, cell-based, U2OS HRE-luciferase, luminescence. U2OS HRE-luciferase reporter; normalized: DMSO 0%, desferrioxamine 100%. activation, % at 7.5 µM (by protocol). hit rate 0.32% among 300,000. AID 1910, 2009;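 active means mean activation of at least 10% of the iron chelator positive control signal, with at least half of replicates also reaching 10%; inconclusive means mean and replicate majority disagree about reaching 10%; inactive means mean and most replicates under 10%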
* hit, by the source's call; ? = inconclusive; . = no result given. In the library only some 4.4% were active in any assay of this set; here they are far more common.

SMILES	HSF1 inhib	HSF1 activator	Calb FLC	T cruzi inh	HIF act
Cc1ccccc1-c1noc(-c2ccccc2F)n1	25.9	54.1*	2.7	5.8	2.5
Cc1ccc(C(C)C)cc1OCCCCN1CCCC1	-2.7	4.2	-18.0	48.8	0.3
CN(c1ccccc1)c1ccc(/C=N/N2CCOCC2)cc1	18.9	60.9*	0.1	-7.7	1.3
CC1CCCCC1NC(=O)CN1CCC(NC(=O)c2cccc(F)c2)CC1 (stereo not drawn)	-3.1	16.1	-20.1	20.9	-0.2
COCCCn1c(SCC(=O)NC2CCCCC2)nc2ccccc2c1=O	3.2	-11.1	-2.1	19.5	-2.0
Cc1onc(-c2ccc(Cl)cc2Cl)c1-c1csc(N/N=C/c2ccccc2Cl)n1	-14.5	-17.7	1.1	62.0*	-0.8
CCCCCCCCCC[n+]1cccc2c3ccccc3ccc21	-9.0	-19.9	100.8*	70.2*	-0.8
Cc1ccc(-n2ncc3c(=O)n(CC(N)=O)cnc32)cc1C	1.1	7.0	5.7	-16.8	-21.8
CC1CCN(S(=O)(=O)c2cccc(C(=O)NCc3cccs3)c2)CC1	-10.2	0.4	-3.9	-11.2	-0.4
N#Cc1cccc(NC(=O)CSc2ccc3c4c(cccc24)C(=O)c2ccccc2-3)c1	15.2	16.6	0.8	1.3	0.2
O=C(CS(=O)(=O)c1cn(CC(=O)N2CCCC2)c2ccccc12)Nc1ccccc1F	3.2	24.8	-10.1	4.9	-0.4
CN1CCN(CCCNC(=O)c2ccc(/C=C3\Sc4ccccc4N(Cc4ccc(F)cc4)C3=O)cc2)CC1	2.1	2.5	70.8	?	-1.8
O=C(Nc1ccc(S(=O)(=O)N2CCOCC2)cc1)c1ccc([N+](=O)[O-])s1	26.2	41.8	.	72.3*	-0.3
Cc1ccc(SCc2cc(=O)n3ccsc3n2)c(C)c1	34.2	26.4	-6.6	-1.7	2.1
CCN(CC)c1ccc(/C=N/NC(=S)NCc2ccc(OC)cc2)cc1	22.3	53.3*	?	34.0	0.6
CCN1CCN(C(=O)C2CCN(C(=O)c3cc4sccc4n3CC)CC2)CC1	-69.9*	-75.7	5.6	-32.7	0.3
CCS(=O)(=O)NCC(c1cccnc1)N1CCN(c2ccc(OC)cc2)CC1 (stereo not drawn)	-4.7	2.8	9.4	57.7*	-0.3
N=C1C(c2nc3ccccc3s2)=C(O)CN1C1CCCCC1	26.4	53.9*	5.4	11.8	2.1
CCCOc1ccc(NC(=O)OC2CCN(C)CC2)cc1	-1.9	-8.6	-8.7	54.6*	0.8
Cc1cc(C(=O)NCC(=O)Nc2c(C)cccc2C)c(C)o1	-2.5	3.8	0.4	-8.6	0.1
Cc1cccc2c(C(=O)N3CCN(c4ccccc4)CC3)cc(-c3ccncc3)nc12	-69.6*	-75.4	34.0	45.0	-0.8
O=C1C(=C2SCCCS2)CC/C1=C\c1ccc(F)cc1	-74.8*	-78.5	-3.9	10.9	-2.1
CCCc1ccc(C(=O)NNc2ccc(F)cc2)cc1	2.0	23.9	76.6*	.	0.4
Cc1noc(C)c1C(=O)N1CCC(C(=O)c2ccccc2)CC1	-61.7*	-70.7	-2.6	-16.9	-0.2
CN(Cc1cccc(F)c1)C(=O)CNS(=O)(=O)c1ccc2ccccc2c1	29.4	63.1*	9.5	8.0	0.2
SMILES	HSF1 inhib	HSF1 activator	Calb FLC	T cruzi inh	HIF act
Cc1c(C(=O)Nc2ccc3c(c2)OCCO3)cnn1C	-60.8*	-65.4	-3.4	-12.7	0.0
COc1ccc2nc(NC(=O)CSc3cn[nH]n3)sc2c1	26.8	49.3	1.8	20.3	2.0
COc1ccc(C2CC(c3ccc(Br)cc3)=NN2C(=O)CSC2=NN3CCCC(=O)N=C3S2)cc1 (stereo not drawn)	-0.2	-12.2	-5.3	60.0*	-0.6
O=C(Nc1ccc(Br)cc1)C(c1ccccc1)c1ccccc1	5.7	-2.9	7.3	11.6	-0.1
COc1ccc(S(=O)(=O)N2CCOC2CNC(=O)C(=O)NCc2ccc3c(c2)OCO3)cc1OC (stereo not drawn)	-5.2	1.5	-2.4	7.8	219.4*
Cc1csc(CN(C)C(=O)c2cn(Cc3cccc4ccccc34)nn2)n1	3.7	2.3	-10.5	5.7	1.0
CCc1ccc(NC(=O)C/C(C)=N/NC(=O)COc2ccc(C)cc2Br)cc1	39.8	58.6*	-21.1	-7.7	0.1
O=C(Nc1ccccc1)c1ccc2c(c1)OCCO2	13.6	40.3	-1.6	-14.4	0.7
CC(=O)Nc1sc(C)c(C)c1CN1CCN(Cc2ccccc2)CC1	-0.1	1.5	-4.6	27.2	0.2
CC(=O)Nc1ccc(S(=O)(=O)Nc2ccc(Cc3ccncc3)cc2)cc1	-10.6	-11.3	-1.4	-14.5	0.5
COC(=O)C(C)Oc1ccc(Cl)c(CN2OCC(C)(C)C2=O)c1 (stereo not drawn)	-10.4	-6.4	-1.0	4.0	-0.7
CC(=O)COc1ccccc1OC(=O)c1ccco1	-51.1*	-62.2	-2.8	-8.7	-0.9
CSc1ccc(C#N)cc1NC(=O)c1ccccc1C	-3.1	-3.8	-3.4	-10.1	-0.1
O=C(Nc1ccc([N+](=O)[O-])cc1Br)c1cccnc1	-5.9	-6.1	11.8	2.8	-0.6
Nc1ccc(Sc2nc3ccccc3[nH]2)cc1	-0.3	-3.3	-5.6	-14.8	-1.3
O=C(Nc1cccc(F)c1)C1CCN(C(=O)c2ccccc2Cl)CC1	2.8	23.8	-1.6	5.8	-1.3
O=C(CNC(=O)c1cnccc1C(F)(F)F)c1cccc(Cl)c1	-1.5	-5.3	1.4	.	0.0
O=c1cc(CN2CCN(Cc3ccccc3)CC2)c2ccc(O)cc2o1	-9.8	-27.2	-8.0	55.9*	1.1
CC(=O)Nc1ccc(S(=O)(=O)Nc2nc3ccccc3nc2Nc2ccc3ccccc3c2)cc1	53.7	105.7*	-7.8	-10.5	1.9
O=C(NNc1cccc(Cl)n1)C1CC1	-7.6	-12.0	15.7	-16.8	0.1
CCCC(NC(=O)COc1cc2c(c3oc(=O)cc(C)c13)CCC(C)(C)O2)C(=O)O (stereo not drawn)	-55.0*	-62.9	-0.5	3.7	-1.1
COc1ccccc1CCNC(=O)c1cc(-c2ccncc2)nc2ccc(Br)cc12	-0.2	-5.3	-5.2	89.0*	-0.4
Cc1nn(CC(=O)NC(=O)NC2CCCC(C)C2C)c(=O)c(C#N)c1C (stereo not drawn)	-5.9	-9.2	-3.0	14.3	-0.9
COc1ccc(OC)c(NC(=O)CSc2nc3ccccc3cc2Cc2ccccc2)c1	-54.2*	-65.0	-8.0	9.9	-0.4
COCCNC(=O)CN(C(=O)CCC(=O)Nc1ccccn1)c1ccccc1F	.	.	-2.3	-3.7	-0.2
COC(=O)c1cc2c(ccn2-c2ccc(F)cc2)n1Cc1ccc(OC(C)=O)cc1	14.0	19.7	7.9	57.7*	0.4
